According to ChEMBL document CHEMBL3272334, “Folate antagonists. 10. Synthesis and antimalarial effects of 6-[[(aryl and aralkyl)amino]methyl]-2,4-pteridinediamines and -pteridinediamine 8-oxides” (1978):
≈ marks a conversion by molar mass, not a printed value. Calls of active or inactive are those of the source. The rule behind the calls is not given here.

Experiments:
Plasmodium berghei [1] = test: Antimalarial activity against drug-sensitive trophozoite stage of Plasmodium berghei infected in mouse assessed as increase in mean survival time up to 640 mg/kg, sc administered 72 hrs post infection; format: functional, organism-based; set-up: dose 640 mg/kg
Plasmodium berghei [2] = test: Antimalarial activity against drug-sensitive trophozoite stage of Plasmodium berghei infected in mouse assessed as survival over 60 days at 320 mg/kg, sc administered 72 hrs post infection; format: functional, organism-based; set-up: dose 320 mg/kg
Plasmodium cynomolgi [3] = test: Antimalarial activity against sporozoite stage of Plasmodium cynomolgi infected in rhesus monkey at 10 mg/kg; format: functional, organism-based; set-up: dose 10 mg/kg
Method in brief: (§1)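 Rhesus monkey, one oral dose. Trophozoite-induced P. cynomolgi infection at 3.16 mg/kg; sporozoite-induced P. cynomolgi infection at 10 mg/kg.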

Plasmodium cynomolgi [4] = test: Antimalarial activity against trophozoite stage of Plasmodium cynomolgi infected in rhesus monkey at 3.16 mg/kg, po; format: functional, organism-based; set-up: dose 3.16 mg/kg; method in brief: as §1
Enterococcus faecalis = test: Antibacterial activity against Streptococcus faecalis MGH2 assessed as growth inhibition by gradient plate test; format: functional
Method in brief: (§2)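 Modified gradient-plate method, in vitro. Panel: Streptococcus faecalis MGH-2, normal S. aureus UC-76, drug-resistant S. aureus S18713, E. coli Vogel, Shigella sonnei C-10.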

Escherichia coli = test: Antibacterial activity against Escherichia coli Vogel assessed as growth inhibition by gradient plate test; format: functional; method in brief: as §2
Shigella sonnei = test: Antibacterial activity against Shigella sonnei C-10 assessed as growth inhibition by gradient plate test; format: functional; method in brief: as §2
Plasmodium berghei [5] = test: Antimalarial activity against trophozoite stage of Plasmodium berghei infected in mouse assessed as increase in mean survival time at 40 mg/kg, sc administered 72 hrs post infection; format: functional; details: route subcutaneous
Staphylococcus aureus [6] = test: Antibacterial activity against Staphylococcus aureus UC-76 assessed as growth inhibition by gradient plate test; format: functional; method in brief: as §2
Staphylococcus aureus [7] = test: Antibacterial activity against drug-resistant Staphylococcus aureus S18713 assessed as growth inhibition by gradient plate test; format: functional
Method in brief: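 In vitro test against a bacterial panel (S. faecalis MGH-2, S. aureus UC-76 and drug-resistant S18713, E. coli Vogel, Shigella sonnei C-10), run as a modified gradient plate procedure.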

Plasmodium gallinaceum [8] = test: Antimalarial activity against sporozoite stage of Plasmodium gallinaceum infected in white leghorn cockerel assessed as increase in mean survival time at 30 mg/kg, sc administered through peanut oil on day of infection; format: functional; details: route subcutaneous
Plasmodium gallinaceum [9] = test: Antimalarial activity against sporozoite stage of Plasmodium gallinaceum infected in white leghorn cockerel assessed as increase in mean survival time at 120 mg/kg, sc administered through peanut oil on day of infection; format: functional; details: route subcutaneous
Plasmodium gallinaceum [10] = test: Antimalarial activity against sporozoite stage of Plasmodium gallinaceum infected in white leghorn cockerel assessed as increase in mean survival time at 480 mg/kg, sc administered through peanut oil on day of infection; format: functional; details: route subcutaneous
Plasmodium gallinaceum [11] = test: Antimalarial activity against sporozoite stage of Plasmodium gallinaceum infected in white leghorn cockerel assessed as survival over 30 days at 480 mg/kg, sc administered through peanut oil on day of infection; format: functional, organism-based; set-up: dose 480 mg/kg
Plasmodium gallinaceum [12] = test: Antimalarial activity against sporozoite stage of Plasmodium gallinaceum infected in white leghorn cockerel assessed as survival over 30 days at 60 mg/kg, sc administered through peanut oil on day of infection; format: functional, organism-based; set-up: dose 60 mg/kg
Plasmodium gallinaceum [13] = test: Antimalarial activity against sporozoite stage of Plasmodium gallinaceum infected in white leghorn cockerel assessed as increase in mean survival time at 3.75 mg/kg, sc administered through peanut oil on day of infection; format: functional; details: route subcutaneous
Plasmodium gallinaceum [14] = test: Antimalarial activity against sporozoite stage of Plasmodium gallinaceum infected in white leghorn cockerel assessed as survival over 30 days at 120 mg/kg, sc administered through peanut oil on day of infection; format: functional, organism-based; set-up: dose 120 mg/kg
Plasmodium gallinaceum [15] = test: Antimalarial activity against sporozoite stage of Plasmodium gallinaceum infected in white leghorn cockerel assessed as survival over 30 days at 30 mg/kg, sc administered through peanut oil on day of infection; format: functional, organism-based; set-up: dose 30 mg/kg
Plasmodium gallinaceum [16] = test: Antimalarial activity against sporozoite stage of Plasmodium gallinaceum infected in white leghorn cockerel assessed as increase in mean survival time at 7.5 mg/kg, sc administered through peanut oil on day of infection; format: functional; details: route subcutaneous
Plasmodium gallinaceum [17] = test: Antimalarial activity against sporozoite stage of Plasmodium gallinaceum infected in white leghorn cockerel assessed as survival over 30 days at 15 mg/kg, sc administered through peanut oil on day of infection; format: functional, organism-based; set-up: dose 15 mg/kg
Plasmodium gallinaceum [18] = test: Antimalarial activity against sporozoite stage of Plasmodium gallinaceum infected in white leghorn cockerel assessed as survival over 30 days at 3.75 mg/kg, sc administered through peanut oil on day of infection; format: functional, organism-based; set-up: dose 3.75 mg/kg
Plasmodium berghei [19] = test: Antimalarial activity against trophozoite stage of Plasmodium berghei infected in mouse assessed as increase in mean survival time at 160 mg/kg, sc administered 72 hrs post infection; format: functional; details: route subcutaneous
Plasmodium gallinaceum [20] = test: Antimalarial activity against sporozoite stage of Plasmodium gallinaceum infected in white leghorn cockerel assessed as survival over 30 days at 80 mg/kg, sc administered through peanut oil on day of infection; format: functional, organism-based; set-up: dose 80 mg/kg
Plasmodium gallinaceum [21] = test: Antimalarial activity against sporozoite stage of Plasmodium gallinaceum infected in white leghorn cockerel assessed as survival over 30 days at 20 mg/kg, sc administered through peanut oil on day of infection; format: functional, organism-based; set-up: dose 20 mg/kg
Plasmodium gallinaceum [22] = test: Antimalarial activity against sporozoite stage of Plasmodium gallinaceum infected in white leghorn cockerel assessed as survival over 30 days at 320 mg/kg, sc administered through peanut oil on day of infection; format: functional, organism-based; set-up: dose 320 mg/kg

SMILES	Activity (Plasmodium berghei [1])	MIC (Enterococcus faecalis) [µg/mL]	MIC (Escherichia coli) [µg/mL]	MIC (Shigella sonnei) [µg/mL]	MIC (Staphylococcus aureus [6]) [µg/mL]	MIC (Staphylococcus aureus [7]) [µg/mL]	also measured
COc1cc(N(C)Cc2c[n+]([O-])c3nc(N)nc(N)c3n2)cc(OC)c1OC	inactive	–	–	–	–	–	–
Nc1nc(N)c2nc(CNc3ccc(Cl)c(Cl)c3)c[n+]([O-])c2n1	inactive	–	–	–	–	–	–
CN(Cc1cnc2nc(N)nc(N)c2n1)c1cccc2ccccc12	–	< 0.25	> 25	> 25	1 (≈ 3.02 µM)	> 2.5	Activity (Plasmodium berghei [2]): Active; Activity (Plasmodium cynomolgi [3]): inactive; Activity (Plasmodium cynomolgi [4]): inactive; Survival (Plasmodium berghei [5]): 5.4 days
CCN(Cc1cnc2nc(N)nc(N)c2n1)c1ccc(Cl)cc1	inactive	< 0.25	> 25	> 25	< 0.25	1.5 (≈ 4.55 µM)	–
CN(C)C=O.Nc1nc(N)c2nc(CN3CCCCC3c3ccccc3)cnc2n1 (configuration not stated)	–	–	–	–	–	–	Survival (Plasmodium gallinaceum [8]): 0.1 days; Survival (Plasmodium gallinaceum [9]): 0.2 days; Survival (Plasmodium gallinaceum [10]): 0.3 days
Nc1nc(N)c2nc(CN3CCCc4ccccc43)cnc2n1	–	–	–	–	–	–	Activity (Plasmodium gallinaceum [11]): Active; Activity (Plasmodium gallinaceum [12]): Active; Survival (Plasmodium gallinaceum [13]): 1.3 days; Activity (Plasmodium gallinaceum [14]): Active; Activity (Plasmodium gallinaceum [15]): Active; Survival (Plasmodium gallinaceum [16]): 2.3 days
CCOC(=O)c1ccc(N(C)Cc2cnc3nc(N)nc(N)c3n2)cc1	inactive	–	–	–	–	–	Activity (Plasmodium gallinaceum [11]): Active; Activity (Plasmodium gallinaceum [12]): Active; Activity (Plasmodium gallinaceum [14]): Active
CCN(Cc1c[n+]([O-])c2nc(N)nc(N)c2n1)c1ccc(Cl)cc1	inactive	–	–	–	–	–	–
CC(C)N(Cc1cnc2nc(N)nc(N)c2n1)c1ccc(Cl)cc1.CN(C)C=O	inactive	< 0.25	> 25	> 25	< 0.25	1.5	Activity (Plasmodium gallinaceum [17]): Active; Activity (Plasmodium gallinaceum [18]): Active; Activity (Plasmodium gallinaceum [11]): Active; Activity (Plasmodium gallinaceum [12]): Active; Activity (Plasmodium gallinaceum [14]): Active; Activity (Plasmodium gallinaceum [15]): Active
CCCN(Cc1c[n+]([O-])c2nc(N)nc(N)c2n1)c1ccc(Cl)c(Cl)c1	inactive	–	–	–	–	–	–
CC(C)N(Cc1c[n+]([O-])c2nc(N)nc(N)c2n1)c1ccc(Cl)cc1	inactive	–	–	–	–	–	–
CN(C)C=O.Nc1nc(N)c2nc(CNc3ccc(Cl)c(Cl)c3)cnc2n1	inactive	< 0.25	> 25	> 25	< 0.25	< 0.25	–
CN(Cc1c[n+]([O-])c2nc(N)nc(N)c2n1)c1ccc(Cl)cc1	inactive	–	–	–	–	–	–
CCN(Cc1c[n+]([O-])c2nc(N)nc(N)c2n1)c1ccc(OC)cc1	inactive	–	–	–	–	–	–
CN(Cc1cnc2nc(N)nc(N)c2n1)c1ccc(Cl)cc1	inactive	< 0.25	> 25	> 25	1.5 (≈ 4.75 µM)	2 (≈ 6.33 µM)	–
Nc1nc(N)c2nc(CN(C=O)c3ccc(Cl)c(Cl)c3)cnc2n1	inactive	< 0.25	> 25	> 25	1 (≈ 2.75 µM)	2 (≈ 5.49 µM)	–
CCCN(Cc1cnc2nc(N)nc(N)c2n1)c1ccc(Cl)c(Cl)c1	inactive	< 0.25	> 25	> 25	< 0.25	< 0.25	Activity (Plasmodium gallinaceum [18]): Active; Activity (Plasmodium gallinaceum [11]): Active; Activity (Plasmodium gallinaceum [12]): Active; Activity (Plasmodium gallinaceum [14]): Active; Activity (Plasmodium gallinaceum [15]): Active
CN(Cc1c[n+]([O-])c2nc(N)nc(N)c2n1)c1ccc(Cl)c(Cl)c1	inactive	–	–	–	–	–	–
CN(Cc1cnc2nc(N)nc(N)c2n1)c1ccc(Cl)c(Cl)c1	inactive	< 0.25	> 25	> 25	< 0.25	1.5 (≈ 4.28 µM)	–
COc1cc(N(C)Cc2cnc3nc(N)nc(N)c3n2)cc(OC)c1OC	–	< 0.25	> 25	> 25	< 0.25	< 0.25	Activity (Plasmodium berghei [2]): Active; Survival (Plasmodium berghei [19]): 8.5 days
CC(C)N(Cc1cnc2nc(N)nc(N)c2n1)c1ccc(Cl)c(Cl)c1	inactive	< 0.25	> 25	> 25	< 0.25	< 0.25	–
CC(C)N(Cc1c[n+]([O-])c2nc(N)nc(N)c2n1)c1ccc(Cl)c(Cl)c1	inactive	–	–	–	–	–	–
CCN(Cc1cnc2nc(N)nc(N)c2n1)c1ccc(OC)cc1	inactive	< 0.25	> 25	> 25	< 0.25	< 0.25	Activity (Plasmodium gallinaceum [20]): Active; Activity (Plasmodium gallinaceum [21]): Active; Activity (Plasmodium gallinaceum [22]): Active
CN(Cc1c[n+]([O-])c2nc(N)nc(N)c2n1)c1cccc2ccccc12	inactive	–	–	–	–	–	–
